Data published in ChEMBL document CHEMBL1141302, “Anti-Helicobacter pylori and thrombin inhibitory components from Chinese dragon's blood, Dracaena cochinchinensis” (J Nat Prod, 2007).
Values after ≈ are worked out from the molar mass of the structure shown.

Columns and labels:
[1] = system: Helicobacter pylori; assay: Antibacterial activity against Helicobacter pylori ATCC 43504 by agar dilution method; format: functional
Method in brief: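 Mueller-Hinton agar plates with 7% lysed sheep blood and 2-fold serial dilutions of compound; spots of 5 µL bacterial suspension (10^7 cfu/mL) by multipoint inoculator; 37°C for 3 days, microaerobic (5% O2, 10% CO2, 85% N2, 98% humidity). MIC read as lowest inhibitory concentration; drug-free and DMSO-dilution plates as negative controls.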

[2] = target: Prothrombin (Homo sapiens, UniProt P00734); assay: Inhibition of human thrombin
[3] = target: Dipeptidyl peptidase 4 (Homo sapiens, UniProt P27487); assay: Inhibition of human recombinant DPP4
Sequence of Dipeptidyl peptidase 4 (P27487 whole entry): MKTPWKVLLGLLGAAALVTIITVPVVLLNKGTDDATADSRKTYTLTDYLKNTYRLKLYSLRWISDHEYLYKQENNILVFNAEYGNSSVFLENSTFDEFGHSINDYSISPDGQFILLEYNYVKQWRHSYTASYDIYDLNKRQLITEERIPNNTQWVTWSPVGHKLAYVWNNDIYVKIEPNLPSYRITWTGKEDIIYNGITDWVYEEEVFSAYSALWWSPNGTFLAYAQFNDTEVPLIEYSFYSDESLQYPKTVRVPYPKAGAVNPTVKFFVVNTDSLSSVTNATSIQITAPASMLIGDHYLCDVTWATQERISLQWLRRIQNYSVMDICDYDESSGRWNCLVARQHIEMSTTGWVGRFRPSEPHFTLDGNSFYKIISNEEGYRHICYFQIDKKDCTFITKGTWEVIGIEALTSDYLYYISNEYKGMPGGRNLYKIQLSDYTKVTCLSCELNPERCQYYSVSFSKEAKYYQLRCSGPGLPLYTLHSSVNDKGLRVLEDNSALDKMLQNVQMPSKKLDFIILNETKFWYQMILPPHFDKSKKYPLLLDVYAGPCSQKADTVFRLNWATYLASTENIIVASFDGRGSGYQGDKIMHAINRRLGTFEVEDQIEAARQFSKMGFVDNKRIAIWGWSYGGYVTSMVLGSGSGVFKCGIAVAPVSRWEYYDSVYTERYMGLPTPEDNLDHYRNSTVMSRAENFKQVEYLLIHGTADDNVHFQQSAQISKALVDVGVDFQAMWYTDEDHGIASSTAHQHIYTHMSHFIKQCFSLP
Method in brief: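 Recombinant human DPP-IV, expressed and purified in-house, at 0.01 nM in 100 mM Hepes pH 7.5 with 10 µM Ala-Pro-AMC substrate and 2% DMSO.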

Row | Compound | MIC [1] [µM] | IC50 [2] [µM] | IC50 [3] [µM]
1 | COc1cc(O)c(C(CCc2ccc(O)cc2OC)c2ccc(O)cc2)cc1CCC(=O)c1ccc(O)cc1 (stereo not given) | 60.6 (≈ 32 µg/mL) | 26.3 | > 36.9
2 | Cc1c(O)ccc2c1O[C@H](c1ccc(O)cc1)CC2 | 31.3 (≈ 8.02 µg/mL) |  | 
3 | COc1cc(O)c2c(c1C)O[C@H](c1ccc(O)cc1)CC2 | 55.9 (≈ 16 µg/mL) |  | 
4 | COc1ccc([C@@H]2CCc3ccc(O)cc3O2)cc1 | 250 (≈ 64.1 µg/mL) |  | 
5 | O=C(CCc1ccc(O)cc1O)c1ccc(O)cc1 | 248 (≈ 64.1 µg/mL) |  | 
6 | COc1cc(O)ccc1C(=O)/C=C/c1ccc(O)cc1 | 118 (≈ 32 µg/mL) |  | 
7 | COc1cc(O)ccc1CCC(=O)c1ccc(O)cc1 | 235 (≈ 64.1 µg/mL) |  | 
8 | COc1ccc(CCC(=O)c2ccc(O)cc2)c(OC)c1 | 224 (≈ 64.1 µg/mL) |  | 
9 | COc1cc(O)ccc1CCC(c1ccc(O)cc1)c1cc2c(c(C)c1O)O[C@@H](c1ccc(O)cc1)CC2 (stereo not given in full) | 62.5 (≈ 32 µg/mL) | 21.5 | > 39.1
10 | COc1ccc2c(c1C)O[C@@H](c1ccc(O)cc1)CC2 | 59.3 (≈ 16 µg/mL) |  | 
11 | COc1c(O)ccc2c1OCC(Cc1ccc(O)cc1)C2 (stereo not given) | 55.9 (≈ 16 µg/mL) |  | 
12 | COc1cc(O)cc(O)c1CCC(=O)c1ccc(O)cc1 | 111 (≈ 32 µg/mL) |  | 
13 | COc1cc(O)cc(OC)c1CCC(=O)c1ccc(O)cc1 | 212 (≈ 64.1 µg/mL) |  | 
14 | CC1(C)S[C@@H]2[C@H](NC(=O)[C@H](N)c3ccc(O)cc3)C(=O)N2[C@H]1C(=O)O [AMOXICILLIN] | 0.08 (≈ 0.0292 µg/mL) |  | 
15 | COc1ccc(C(CCc2ccc(O)cc2OC)c2c(OC)cc(/C=C/c3ccc(O)cc3)cc2OC)cc1 (stereo not given) [COCHINCHINENENE A] | 60.8 (≈ 32 µg/mL) | > 9.5 | > 36.9
16 | COc1ccc(C(CCc2ccc(O)cc2OC)c2c(O)cc(OC)cc2/C=C/c2ccc(O)cc2)cc1 (stereo not given) [COCHINCHINENENE B] | 62.5 (≈ 32 µg/mL) | 17.8 | > 39.1
17 | COc1cc(O)ccc1CCC(c1ccc(O)cc1)c1c(/C=C/c2ccc(O)cc2)cc(O)cc1OC (stereo not given) [COCHINCHINENENE C] | 64.3 (≈ 32.1 µg/mL) | 26.7 | > 40.2
18 | COc1cc(O)ccc1CCC(c1ccc(O)cc1)c1c(O)cc(O)cc1/C=C/c1ccc(O)cc1 (stereo not given) [COCHINCHINENENE D] | 66.1 (≈ 32 µg/mL) | > 41.3 | > 41.3
19 | COc1cc(OC)c(C(CCc2ccc(O)cc2OC)c2ccc(O)cc2)cc1CCC(=O)c1ccc(O)cc1 (stereo not given) [COCHINCHINENIN B] | 29.5 (≈ 16 µg/mL) | 12.3 | > 36.9
20 | COc1ccc(C(CCc2ccc(O)cc2OC)c2cc(CCC(=O)c3ccc(O)cc3)c(OC)cc2O)cc1 (stereo not given) [COCHINCHINENIN C] | 29.5 (≈ 16 µg/mL) | > 9.2 | > 36.9
21 | COC1=CC(=O)C=C(OC)C1(O)CCC(=O)c1ccc(O)cc1 [COCHINCHINENONE] | 201 (≈ 64.1 µg/mL) |  | 
22 | Cc1ncc([N+](=O)[O-])n1CCO [METRONIDAZOLE] | 748 (≈ 128 µg/mL) |  | 
23 | COc1ccc(/C=C/c2cc(O)cc(O)c2)cc1 [RESVERATROL 4'-METHYL ETHER] | 264 (≈ 64.1 µg/mL) |  | 
24 | Oc1ccc(/C=C/c2cc(O)cc(O)c2)cc1 [RESVERATROL] | 281 (≈ 64.1 µg/mL) |  | 
